# High-throughput results (PubChem)
# An excerpt weighted towards active compounds, which were near 0.94% of everything screened.
# Arr AP2 block = human beta-arrestin and AP2 interaction inhibition | FITC-arrestin peptide / GST-AP2 beads, flow cytometry; AP2 beta2 appendage carries R879A mutation | AID 504490 | hit rate 0.31% among 340,000 | inhibition, % at 10 µM;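 active = inhibition above a set limit, near 3 SD of compounds lacking own fluorescence, cut at about 54% in these data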
#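 System: GST-AP2 R879A glutathione beads; medium: PBS, Tween 20 0.05%, BSA 0.1%; reagent: fluorescein-tagged arrestin peptide at 50 nM final; schedule: pre-incubation 12 min, peptide binding 1 h, room temperature; detection: flow cytometry, FL1 (488/535 nm); read-out: inhibition as reduced fluorescein signal on beads, percent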
# GC-B act = GC-B (human) receptor activation. HEK293-GC-B cells, CNP EC30, cGMP TR-FRET; 0% at EC30 CNP, 100% saturating CNP. P20594. hit rate 0.11% among 370,000. activation, % at 10 µM;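 active = activation at 10 µM reaching about 35% in either raw or pattern-adjusted values, limit read from the data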
# NPR1 activator = GC-A (human) enzyme activation; P16066; HEK293 GC-A cells, cGMP TR-FRET, EC30 ANP; 0% at EC30 ANP, 100% saturating ANP; activation, % at 10 µM; hit rate 0.14% among 370,000; AID 1671463; in the data active = activation above about 40%
# GalR3 antag = blocks the human galanin receptor 3. inhibition, % at 3 µM. HEK293 GalR3-CNG cAMP membrane potential fluorescence; galR3 body fused to GalR1 C-terminus. hit rate 0.44% among 360,000;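 active = inhibition above the screen-wide average plus 3 SD, cut at about 13% in these data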;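 note: forskolin and galanin both at EC90 stimulate the cells; cAMP rise reported by CNG channel membrane potential dye signal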
# GalR3 conf = GalR3 (human) antagonism, confirmation | shares compounds with GalR3 antag | HEK293 GalR3 CNG cAMP biosensor, membrane potential fluorescence; galR3 fused to GalR1 carboxy tail; challenged with forskolin and galanin at EC90 | inhibition, % at 3 µM | hit rate 59% among 1,600 | AID 652245;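 active = inhibition above the primary screen's cutoff, the mean inhibition of all screened compounds plus 3 SD, cut at about 13% in these data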
# HEK-CNG parental = counter-screen for GalR3 antagonists: nonspecific agonists in parental HEK-CNG cells | HEK293-CNG parental cells, cAMP membrane potential fluorescence; normalised: DMSO wells 0%, forskolin wells 100% | AID 652268 | hit rate 10% among 1,600 | shares compounds with GalR3 antag | activation, % at 3 µM; in the data active = activation above about 1.3%
# Numbers stand for hits; n = inactive; x = not tested or not shown.
SMILES,Arr AP2 block,GC-B act,NPR1 activator,GalR3 antag,GalR3 conf,HEK-CNG parental
O=C(/C=C/c1cn(-c2ccccc2)nc1-c1cccnc1)NCCN1CCOCC1,n,n,n,18,14,n
O=C(OCC#CCSc1nnc(-c2cccc3ncccc23)o1)c1ccc(F)cc1,x,n,n,x,x,x
CCOc1ncccc1C(=O)OCC(=O)Nc1cc(S(=O)(=O)N2CCOCC2)ccc1Cl,n,n,n,n,x,x
O=C(Nc1cc(Cl)ccc1Oc1ccccc1)c1ccccc1F,n,n,n,n,x,x
COc1cc(Nc2cc(C)n(-c3cc(OC)cc(OC)c3)c(=O)c2)cc(OC)c1,x,n,n,n,x,x
COc1ccc(-c2noc(CCCC(=O)Nc3ccc(C(N)=O)cc3)n2)cc1OC,n,n,n,n,x,x
O=C(O)CCCn1cc(NC(=O)c2c(F)cccc2F)cn1,n,n,n,15.4,n,n
CCOC(=O)c1cc2c(nc1NC(=S)Nc1ccccc1)CC(C)(C)OC2,n,n,n,n,x,x
CN(C)CCCNC(=O)C[C@@H]1CC[C@@H]2[C@H](COc3ccc(NC(=O)c4cccc(F)c4)cc3C(=O)N2C)O1,x,n,n,x,x,x
O=C(CCC1CCCN(c2ncccn2)C1)NCc1ccc(F)c(F)c1 (centres undefined),n,n,n,38,n,n
CN(c1cccnc1)c1ccc(NC(=O)Cc2c[nH]c3ccccc23)cc1Br,x,n,n,n,x,x
COc1ccc(CNC(=O)CN(C(=O)CCC(=O)Nc2ccccn2)c2cccc(C)c2)cc1,n,n,n,13,30,1.3
COc1ccc(CNC(=O)c2cc(-c3ccccc3)c(N3CCOCC3)s2)cc1OC,x,n,n,x,x,x
O=C(Nc1ccc(-c2nc3ccccc3o2)cc1)c1ccc(N2C(=O)C3C4C=CC(C4)C3C2=O)cc1 (centres undefined),n,n,n,61,110,n
CC(C)(C)OC(=O)NCCCCCc1nnc(SCC(=O)Nc2cccc(Cl)c2)o1,n,n,n,17,77,n
CCCCC[C@H](O)/C=C/C1C(=O)C=C[C@H]1C/C=C\CCCC(=O)OC (some centres undefined),n,n,n,64.3,80.0,n
COc1ccc(CC(=O)Nc2cccc(S(=O)(=O)N3CCCC3)c2)cc1OC,n,n,n,85,28,n
Nc1nc(SCC(=O)Nc2ccccc2C(F)(F)F)[nH]c(=O)c1-c1ccccc1,n,n,n,n,x,x
COc1ccc(C(=O)C2CCCN(Cc3cn[nH]c3-c3ccc(F)cc3)C2)cc1OC (centres undefined),n,n,n,n,x,x
COC(=O)c1cc2c(c3c4cc(C)ccc4n(S(=O)(=O)c4ccc(OC)cc4)c13)C(=O)N(Cc1ccccc1OC)C2,x,n,n,n,x,x
CC(C)CSc1nnc(N)s1,n,x,x,14,n,n
Cc1ccc(SCc2[nH]nc3c2C(c2cccnc2)C(C#N)=C(N)O3)cc1 (centres undefined),n,n,n,n,x,x
CCCCOCCCNC(=O)C[C@H]1C[C@@]2(C(=O)OC)C(=C[C@H](C3CCCC3)O[C@@H]2C)N(Cc2ccccc2)C1=O,x,n,n,n,x,x
COc1cccc(N2CCN(CC(=O)NCc3ccco3)CC2)c1,x,n,n,x,x,x
COc1ccccc1NC(=O)CC(=O)Nc1ccccc1OC,n,n,n,n,x,x
SMILES,Arr AP2 block,GC-B act,NPR1 activator,GalR3 antag,GalR3 conf,HEK-CNG parental
COc1ccc(/C=N/OCC(=O)Nc2cc(C)on2)cc1OC,n,n,n,n,x,x
O=C(C(=O)N1CCN(C(=O)Cc2ccccc2)CC1)c1cccc(C(F)(F)F)c1,x,n,n,n,x,x
NC(=O)c1cn(-c2ccccc2)nc1-c1cc2ccccc2oc1=O,n,n,n,108,95,n
CN1C(=O)c2cc(NC(=O)C3CCCCC3)ccc2OC[C@H]2O[C@@H](CC(=O)NC3CCCC3)CC[C@H]21,x,n,n,x,x,x
CC(C)=CCOc1ccc([C@@H]2COc3c(ccc4c3C=CC(C)(C)O4)C2)c(O)c1,n,n,n,19.4,17.5,21.9
COCCOC(=O)c1c(NC(=O)CN2c3ccccc3CC2C)sc(C(N)=O)c1C (centres undefined),n,n,n,17,n,n
O=c1cc(N2CCN(c3cccc(C(F)(F)F)c3)CC2)[nH]c(=O)n1-c1ccccc1,x,n,n,x,x,x
COc1ccc(/C=N/OCC(=O)NC(c2ccccc2)c2ccccc2)cc1OC,n,n,n,89.3,100.2,n
COc1cccc(C2=Nn3c(nnc3-c3ccccc3O)SC2)c1,n,n,n,n,x,x
CCCCc1ccc(NC(=O)c2ccc(N(C)S(C)(=O)=O)cc2)cc1,n,n,n,36,115,n
N/C(=N\NS(=O)(=O)c1ccc(Cl)cc1)c1ccccn1,n,n,n,14,n,n
COc1cc(-c2cnc3c(NC=O)cc(-c4ccccc4Cl)cn23)cc(OC)c1OC,x,n,n,19,26,1.6
Cc1ccccc1CN1CCN(CCCc2ccccc2)C(CCO)C1 (centres undefined),n,n,n,n,x,x
CON(C)C(=O)C(C)(C)CC#CCN(CC#Cc1ccccc1)S(=O)(=O)c1ccc(C)cc1,x,n,n,n,x,x
COC(=O)C1=C(C)N(Cc2ccc(C(F)(F)F)cc2)C(=NCc2ccccc2C(F)(F)F)NC1c1ccc(F)cc1 (centres undefined),x,n,n,n,x,x
N#CC1=C(N)Oc2n[nH]c(-c3ccc(F)cc3)c2C1c1cccc(OC(=O)N2CCOCC2)c1 (centres undefined),n,n,n,n,x,x
N#Cc1c(N)nc2c3c(sc(=N)c2c1N)NC(=O)CC3c1ccccc1 (centres undefined),n,n,n,22,25,n
Cn1c(COc2ccccc2)nnc1SCC(=O)Nc1ccc(OCc2ccccc2)cc1,x,n,n,x,x,x
Cc1c(C#N)c(N)nc2c3c(sc12)NC(=O)CC3c1ccc(Cl)cc1 (centres undefined),n,n,n,25,48,n
CSc1ccc(C#N)cc1NC(=O)c1ccccc1C,n,n,n,15.3,13.0,n
CCOC(=O)[C@]12CCCCC/C=C\1N(CCc1ccc(Cl)cc1)C(=O)[C@H]2CC(=O)NCCCCc1ccccc1,x,n,n,x,x,x
O=C(NCc1ccc(F)cc1)c1cccc2c1C(=O)c1ccc(Cl)cc1S2(=O)=O,x,n,n,n,x,x
CC(C)n1cnc2c(N(C)c3cccc(Cl)c3)nc(N(CCO)CCO)nc21,n,n,n,x,n,n
Nc1c(Cl)cc(C2=NCCn3c2c2ccc([N+](=O)[O-])cc2[n+]3[O-])cc1Cl,n,n,n,n,x,x
CCCCCC[n+]1ccccc1/C=C/c1ccc(N(C)C)cc1,x,n,n,16,16,41
O=[N+]([O-])c1cc(S(=O)(=O)c2ccc(N3CCCCC3)c([N+](=O)[O-])c2)ccc1N1CCCCC1,n,n,n,27.1,n,2.2
